Tests used:
[1] = target: Cholinesterase (Homo sapiens, UniProt P06276); assay: Inhibition constant against human Butyrylcholinesterase (hBuChE) using butyrylthiocholine (BuTCh) as substrate
[2] = target: T1, Liver carboxylesterase 1 (Homo sapiens, UniProt P23141); assay: Inhibition constant against human liver carboxylesterase 1 (hCE1) using nitrophenyl acetate (o-NPA) as substrate
T1 sequence (P23141 whole entry): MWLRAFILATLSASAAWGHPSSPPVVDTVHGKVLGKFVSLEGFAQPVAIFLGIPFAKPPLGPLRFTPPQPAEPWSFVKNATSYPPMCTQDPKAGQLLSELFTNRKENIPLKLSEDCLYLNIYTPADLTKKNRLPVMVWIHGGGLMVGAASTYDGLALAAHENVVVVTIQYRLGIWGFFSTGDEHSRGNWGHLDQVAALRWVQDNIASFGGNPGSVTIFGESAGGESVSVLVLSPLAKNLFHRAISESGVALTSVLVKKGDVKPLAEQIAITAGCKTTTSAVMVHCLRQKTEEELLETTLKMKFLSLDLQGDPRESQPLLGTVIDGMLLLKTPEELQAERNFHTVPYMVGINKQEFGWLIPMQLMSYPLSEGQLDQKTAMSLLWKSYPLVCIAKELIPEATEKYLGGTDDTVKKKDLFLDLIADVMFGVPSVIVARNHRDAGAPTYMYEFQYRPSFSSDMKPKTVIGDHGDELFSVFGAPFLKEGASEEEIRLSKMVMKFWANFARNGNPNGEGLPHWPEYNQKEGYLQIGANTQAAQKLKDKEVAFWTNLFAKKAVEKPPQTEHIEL

[3] = target: T2, Liver carboxylesterase 1 (Oryctolagus cuniculus, UniProt P12337); assay: Inhibition constant against rabbit liver carboxylesterase (rCE) using nitrophenyl acetate (o-NPA) as substrate
T2 sequence (P12337 whole entry): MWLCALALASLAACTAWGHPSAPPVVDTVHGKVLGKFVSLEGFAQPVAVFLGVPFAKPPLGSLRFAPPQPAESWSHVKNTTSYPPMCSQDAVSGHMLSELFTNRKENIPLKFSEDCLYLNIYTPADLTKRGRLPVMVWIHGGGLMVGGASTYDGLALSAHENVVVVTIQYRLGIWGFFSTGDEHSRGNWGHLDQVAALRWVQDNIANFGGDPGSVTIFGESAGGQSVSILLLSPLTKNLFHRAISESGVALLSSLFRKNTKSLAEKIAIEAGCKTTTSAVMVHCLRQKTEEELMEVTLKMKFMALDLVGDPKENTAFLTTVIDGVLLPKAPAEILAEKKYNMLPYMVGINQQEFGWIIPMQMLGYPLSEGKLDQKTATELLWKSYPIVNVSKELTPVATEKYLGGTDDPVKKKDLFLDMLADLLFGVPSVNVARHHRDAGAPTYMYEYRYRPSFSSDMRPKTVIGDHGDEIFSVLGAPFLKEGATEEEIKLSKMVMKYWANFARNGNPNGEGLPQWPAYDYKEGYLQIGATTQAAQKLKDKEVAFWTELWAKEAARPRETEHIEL
How it was run: (§1)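 Pure rCE prepared per earlier work. Spectrophotometric multiwell assay with 3mM o-NPA. Inhibitor and substrate were dispensed first, then enzyme was added. A420 was read every 15 s for 5 min and compared with no-inhibitor wells. Inhibitor range started at 1 pM. Duplicates, with 50 µM BNPP and DMSO/no-enzyme controls. Ki came from a partially competitive inhibition equation fit.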

[4] = target: Acetylcholinesterase (Homo sapiens, UniProt P22303); assay: Inhibition constant against human Acetylcholinesterase (hAcChE) using acetylthiocholine (AcTCh) as substrate
Sequence of Acetylcholinesterase (P22303 whole entry): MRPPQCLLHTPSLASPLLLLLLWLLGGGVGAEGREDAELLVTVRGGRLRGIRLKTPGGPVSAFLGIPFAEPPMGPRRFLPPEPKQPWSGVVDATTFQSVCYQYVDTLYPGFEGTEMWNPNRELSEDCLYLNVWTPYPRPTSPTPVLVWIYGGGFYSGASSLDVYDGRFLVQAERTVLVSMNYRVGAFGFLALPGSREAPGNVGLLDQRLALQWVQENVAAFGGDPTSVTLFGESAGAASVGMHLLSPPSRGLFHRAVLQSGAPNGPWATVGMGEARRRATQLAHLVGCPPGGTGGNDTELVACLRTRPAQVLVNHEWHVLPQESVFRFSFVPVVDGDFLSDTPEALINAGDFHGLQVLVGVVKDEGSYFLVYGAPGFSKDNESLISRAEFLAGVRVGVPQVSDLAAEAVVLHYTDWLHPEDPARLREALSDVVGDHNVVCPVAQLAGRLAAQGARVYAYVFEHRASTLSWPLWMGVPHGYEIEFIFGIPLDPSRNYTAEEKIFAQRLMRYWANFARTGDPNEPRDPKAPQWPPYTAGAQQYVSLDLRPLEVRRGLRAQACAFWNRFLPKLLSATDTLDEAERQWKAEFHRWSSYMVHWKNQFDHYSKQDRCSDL

[5] = target: T3, Cocaine esterase (Homo sapiens, UniProt O00748); assay: Inhibition constant against human intestinal carboxylesterase 2 (hiCE) using nitrophenyl acetate (o-NPA) as substrate
T3 sequence (O00748 whole entry): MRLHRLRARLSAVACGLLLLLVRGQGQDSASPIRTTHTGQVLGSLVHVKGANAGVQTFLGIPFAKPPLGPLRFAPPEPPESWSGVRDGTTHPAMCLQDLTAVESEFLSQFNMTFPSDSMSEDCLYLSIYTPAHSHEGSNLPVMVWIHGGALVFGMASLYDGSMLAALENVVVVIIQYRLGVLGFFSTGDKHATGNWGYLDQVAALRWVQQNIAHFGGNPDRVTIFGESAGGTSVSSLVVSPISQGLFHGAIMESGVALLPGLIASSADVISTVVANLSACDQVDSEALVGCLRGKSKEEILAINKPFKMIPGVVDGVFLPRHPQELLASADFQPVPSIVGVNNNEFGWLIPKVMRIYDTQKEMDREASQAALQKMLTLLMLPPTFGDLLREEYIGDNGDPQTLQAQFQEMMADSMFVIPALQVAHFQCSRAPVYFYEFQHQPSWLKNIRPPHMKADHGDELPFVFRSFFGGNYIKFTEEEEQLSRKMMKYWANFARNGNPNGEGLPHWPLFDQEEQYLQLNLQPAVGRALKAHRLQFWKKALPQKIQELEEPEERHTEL

[6] = target: T2, Liver carboxylesterase 1; assay: Inhibition constant against rabbit liver carboxylesterase using CPT-11
How it was run: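 Purified rabbit CE was used with CPT-11 as the substrate. CPT-11 and SN-38 were quantified by HPLC with fluorescence detection.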

[7] = target: T1, Liver carboxylesterase 1; assay: Inhibition constant against human liver carboxylesterase 1 using 4-MUA (4-methylumbelliferone acetate)
How it was run: (§2)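 Pure enzyme (hCE1 or rabbit CE) was incubated with 0.75 mM 4-methylumbelliferone acetate in 50 mM Hepes, pH 7.4. Inhibitor dilution series were run, and Ki was obtained by fitting fractional inhibition to a partially competitive inhibition equation.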

[8] = target: T2, Liver carboxylesterase 1; assay: Inhibition constant against rabbit liver carboxylesterase using 4-MUA (4-methylumbelliferone acetate)
How it was run: as §2, with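 “7.4. 4-Methylumbelliferone release was read fluorimetrically (excitation 365 nm, emission 460 nm) over 1 min, where the rate was linear.” for “7.4.”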

[9] = target: T1, Liver carboxylesterase 1; assay: Inhibition constant against human liver carboxylesterase 1 using o-NPA (nitrophenyl acetate)
How it was run: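 Purified hCE1 was assayed in multiwell plates with 3 mM o-nitrophenyl acetate, with enzyme added last. Absorbance change at 420 nm was read every 15 s for 5 min and compared with no-inhibitor wells. Inhibitor concentrations started at 1 pM, and assays were run in duplicate with 50 µM BNPP and DMSO/no-enzyme controls. Ki came from fitting to a partially competitive inhibition equation.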

[10] = target: T2, Liver carboxylesterase 1; assay: Inhibition constant against rabbit liver carboxylesterase using o-NPA (nitrophenyl acetate); how it was run: as §1

Sequence of Cholinesterase (P06276 whole entry): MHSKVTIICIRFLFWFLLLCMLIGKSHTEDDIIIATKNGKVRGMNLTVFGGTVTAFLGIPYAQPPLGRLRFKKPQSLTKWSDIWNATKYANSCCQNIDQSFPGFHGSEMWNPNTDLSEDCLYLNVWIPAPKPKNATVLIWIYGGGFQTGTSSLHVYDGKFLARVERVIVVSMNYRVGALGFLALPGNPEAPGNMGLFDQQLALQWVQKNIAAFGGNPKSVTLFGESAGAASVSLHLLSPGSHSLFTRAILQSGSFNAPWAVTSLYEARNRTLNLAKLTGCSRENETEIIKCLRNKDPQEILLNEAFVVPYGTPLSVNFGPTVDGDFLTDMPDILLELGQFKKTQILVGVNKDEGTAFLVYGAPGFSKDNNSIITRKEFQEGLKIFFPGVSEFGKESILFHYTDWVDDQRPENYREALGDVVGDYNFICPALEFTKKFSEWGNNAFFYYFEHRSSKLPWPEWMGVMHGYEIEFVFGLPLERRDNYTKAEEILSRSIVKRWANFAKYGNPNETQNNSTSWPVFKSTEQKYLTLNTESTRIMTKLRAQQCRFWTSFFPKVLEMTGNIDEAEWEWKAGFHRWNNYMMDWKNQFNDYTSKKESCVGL

Compound | Ki [1] | Ki [2] | Ki [3] | Ki [4] | Ki [5] | Ki [6] | Ki [7] | Ki [8] | Ki [9] | Ki [10]
O=C1CCCCC1=O | > 100 µM | > 100 µM | > 100 µM | > 100 µM | > 100 µM |  |  |  |  | 
[O-][S+](Cc1ccccc1)Cc1ccccc1 | > 100 µM | > 100 µM | > 100 µM | > 100 µM | > 100 µM |  |  |  |  | 
CC1CCCC(=O)C1=O (stereo not drawn) | > 100 µM | > 100 µM | > 100 µM | > 100 µM | > 100 µM |  |  |  |  | 
CC(=O)CC(C)=O | > 100 µM | > 100 µM | > 100 µM | > 100 µM | > 100 µM |  |  |  |  | 
CN(C)c1ccc(C(=O)C(=O)c2ccc(N(C)C)cc2)cc1 |  |  | 2.15 µM |  |  |  |  |  |  | 
CC1C(=O)CCCC1=O | > 100 µM | > 100 µM | > 100 µM | > 100 µM | > 100 µM |  |  |  |  | 
CC1CC(C)(C)CC(=O)C1=O (stereo not drawn) | > 100 µM | > 100 µM | > 100 µM | > 100 µM | > 100 µM |  |  |  |  | 
Cc1ccc(C(=O)C(=O)c2ccccc2)cc1[N+](=O)[O-] |  |  | 0.0119 µM |  |  | 0.0241 µM | 7.5 nM | 0.004 µM | 0.295 µM | 
O=C(C(=O)c1ccc(Cl)cc1)c1ccc(Cl)cc1 |  | 0.182 µM | 0.0095 µM |  |  | 0.043 µM | 1.6 nM | 0.0013 µM | 0.182 µM | 0.0095 µM
O=C(C(=O)c1ccc(Cl)cc1)c1ccccc1 |  |  | 0.0239 µM |  |  | 0.0525 µM | 5.4 nM | 0.0017 µM | 0.0474 µM | 
CC(=O)C(=O)c1ccccc1 | > 100 µM | 5.27 µM | 4.93 µM | > 100 µM |  |  |  |  |  | 
CN(C)c1ccc(C(O)C(=O)c2ccccc2)cc1 (stereo not drawn) | > 100 µM | > 100 µM | > 100 µM | > 100 µM | > 100 µM |  |  |  |  | 
O=C(O)c1ccc(C(=O)c2ccccc2)cc1 | > 100 µM | > 100 µM | > 100 µM | > 100 µM | > 100 µM |  |  |  |  | 
CC1NC(=O)C(=O)OC1C (stereo not drawn) | > 100 µM | > 100 µM | > 100 µM | > 100 µM | > 100 µM |  |  |  |  | 
Cc1ccc(C(=O)C(=O)c2ccccc2)cc1C |  |  | 0.108 µM |  |  | 0.24 µM | 18.8 nM | 0.0044 µM | 0.0991 µM | 
O=C(C(=O)c1ccc(Br)cc1)c1ccc(Br)cc1 |  |  | 0.0041 µM |  |  | 0.025 µM | 0.029 nM | 0.00017 µM |  | 
O=C(C(=O)c1ccc(C(=O)C(=O)c2ccccc2)cc1)c1ccccc1 |  |  | 0.0061 µM |  |  | 0.0141 µM |  | 0.0021 µM |  | 
CC1C(=O)CCC1=O | > 100 µM | > 100 µM | > 100 µM | > 100 µM | > 100 µM |  |  |  |  | 
CC(=O)CCC(=O)c1ccccc1 | > 100 µM | > 100 µM | > 100 µM | > 100 µM | > 100 µM |  |  |  |  | 

Compound | Ki [1] | Ki [2] | Ki [3] | Ki [4] | Ki [5] | Ki [6] | Ki [7] | Ki [8] | Ki [9] | Ki [10]
O=C1CCCC(=O)C1 | > 100 µM | > 100 µM | > 100 µM | > 100 µM | > 100 µM |  |  |  |  | 
CCCCC(=O)C(C)=O | > 100 µM | 16.9 µM | > 100 µM | > 100 µM | > 100 µM |  |  |  |  | 
O=C1C(=O)C(Cl)=C(Cl)C(Cl)=C1Cl | 3.2 µM | 5.44 µM | 1.03 µM | 1.67 µM | 0.875 µM |  |  |  |  | 
COC(OC)(C(=O)c1ccccc1)c1ccccc1 | > 100 µM | 15.3 µM | > 100 µM | > 100 µM | > 100 µM |  |  |  |  | 
O=S(=O)(Cc1ccccc1)Cc1ccccc1 | > 100 µM | > 100 µM | > 100 µM | > 100 µM | > 100 µM |  |  |  |  | 
CC(C)(C)C1=CC(=O)C(=O)C(C(C)(C)C)=C1 | > 100 µM | 0.0886 µM | 0.736 µM | > 100 µM | 1.35 µM |  |  |  |  | 
OC(c1ccccc1)C(O)c1ccccc1 (stereo not drawn) | > 100 µM | > 100 µM | > 100 µM | > 100 µM | > 100 µM |  |  |  |  | 
COc1ccc(C(=O)C(O)c2ccc(OC)cc2)cc1 (stereo not drawn) | > 100 µM | > 100 µM | 13.9 µM | > 100 µM | > 100 µM |  |  |  |  | 
CC1CCC(=O)C1=O (stereo not drawn) | > 100 µM | > 100 µM | 15.7 µM | > 100 µM | > 100 µM |  |  |  |  | 
Oc1nc2cc(Cl)c(Cl)cc2nc1O [2,3-DIHYDROXY-6,7-DICHLOROQUINOXALINE] | > 100 µM | > 100 µM | > 100 µM | > 100 µM | > 100 µM |  |  |  |  | 
CCC(=O)C(C)=O [2,3-PENTANEDIONE] | > 100 µM | > 100 µM | > 100 µM | > 100 µM | > 100 µM |  |  |  |  | 
O=C(c1ccccc1)C(O)c1ccccc1 (stereo not drawn) [BENZOIN] |  |  | > 100 µM |  |  |  |  |  |  | 
O=C(c1ccccc1)c1ccccc1 [BENZOPHENONE] | > 100 µM | > 100 µM | > 100 µM |  | > 100 µM |  |  |  |  | 
O=C1C=CC(=O)C=C1 [BENZOQUINONE] | 2.05 µM | > 100 µM | > 100 µM | 0.955 µM | > 100 µM |  |  |  |  | 
O=S(=O)(Cc1ccccc1)c1ccccc1 [BENZYLSULFONYLBENZENE] | > 100 µM | > 100 µM | > 100 µM | > 100 µM | > 100 µM |  |  |  |  | 
CC(=O)C(C)=O [BUTANEDIONE] | > 100 µM | > 100 µM | > 100 µM | > 100 µM | > 100 µM |  |  |  |  | 
O=C1C(Cl)=C(Cl)C(=O)C(Cl)=C1Cl [CHLORANIL] | 0.268 µM | 0.0839 µM | 0.0548 µM | 0.163 µM |  |  |  |  |  | 
O=C(CC(=O)c1ccccc1)c1ccccc1 [DIBENZOYLMETHANE] | > 100 µM | 26 µM | 3.95 µM | > 100 µM | > 100 µM |  |  |  |  | 

Source: ChEMBL document CHEMBL1143603, “Identification and characterization of novel benzil (diphenylethane-1,2-dione) analogues as inhibitors of mammalian carboxylesterases” (J Med Chem, 2005)
